≈ marks a conversion by molar mass, not a printed value. Calls of active or inactive are those of the source. The rule behind the calls is not given here.
Columns and labels:
Mycobacterium avium [1] = assay: Antimycobacterial activity against Mycobacterium avium CNCTC My 330/88 after 14 days; assay type: functional; conditions: CNCTC My 330/88, 336 h
Method in brief: (§1)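 M. avium was tested by microdilution in Šula's semisynthetic medium, with compounds dissolved in DMSO and serially diluted from 1000 down to 1. Inoculum was a 1.0 McFarland suspension diluted 10-5. Plates were incubated at 37 °C and read at 14 and 21 days. […] Isoniazid and rifampicin served as standards.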

Staphylococcus aureus = assay: Antibacterial activity against Staphylococcus aureus subsp. aureus ATCC 29213 CCM 4223 at highest concentration measured after 24 to 48 hrs by alamar blue dye based broth microdilution assay; assay type: functional, organism-based
Aspergillus flavus = assay: Antifungal activity against Aspergillus flavus CCM 8363 at highest concentration measured after 24 to 48 hrs by alamar blue dye based broth microdilution assay; assay type: functional, organism-based
Klebsiella pneumoniae = assay: Antibacterial activity against Klebsiella pneumoniae at highest concentration measured after 24 to 48 hrs by alamar blue dye based broth microdilution assay; assay type: functional, organism-based
[2] = system: Trichophyton interdigitale; assay: Antifungal activity against Trichophyton interdigitale ATCC 9533 CCM 8377 at highest concentration measured after 72 to 120 hrs by alamar blue dye based broth microdilution assay; assay type: functional
Escherichia coli = assay: Antibacterial activity against Escherichia coli ATCC 25922 CCM 3954 at highest concentration measured after 24 to 48 hrs by alamar blue dye based broth microdilution assay; assay type: functional, organism-based
Lichtheimia corymbifera = assay: Antifungal activity against Lichtheimia corymbifera CCM 8077 at highest concentration measured after 24 to 48 hrs by alamar blue dye based broth microdilution assay; assay type: functional, organism-based
Pichia kudriavzevii = assay: Antifungal activity against Candida krusei ATCC 6258 CCM8271 at highest concentration measured after 24 to 48 hrs by alamar blue dye based broth microdilution assay; assay type: functional, organism-based
[3] = system: Mycobacterium tuberculosis; assay: Antimycobacterial activity against Mycobacterium tuberculosis H37Rv CNCTC My 331/88 after 21 days; assay type: functional; conditions: H37Rv CNCTC My 331/88, 504 h
Method in brief: (§2)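 M. tuberculosis strains (H37Rv and clinical MDR/XDR isolates) tested by microdilution in Šula's semisynthetic medium. Compounds were dissolved in DMSO and tested at 32 to 0.03 µM in twofold steps. Inoculum was a 1.0 McFarland suspension diluted 10-3. Plates were incubated at 37 °C and read at 14 and 21 days.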

Aspergillus fumigatus = assay: Antifungal activity against Aspergillus fumigatus ATCC 204305 at highest concentration measured after 24 to 48 hrs by alamar blue dye based broth microdilution assay; assay type: functional, organism-based
Mycobacterium kansasii [4] = assay: Antimycobacterial activity against Mycobacterium kansasii CNCTC My 235/80 after 14 days; assay type: functional; conditions: CNCTC My 235/80, 336 h
Method in brief: (§3)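 Microdilution in Šula's semisynthetic medium; compounds in DMSO at 32–0.03 µM. Inoculum from 1.0 McFarland suspension diluted 10-4. […] Isoniazid and rifampicin as reference drugs.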

Serratia marcescens = assay: Antibacterial activity against Serratia marcescens at highest concentration measured after 24 to 48 hrs by alamar blue dye based broth microdilution assay; assay type: functional, organism-based
Mycobacterium avium [5] = assay: Antimycobacterial activity against Mycobacterium avium CNCTC My 330/88 after 21 days; assay type: functional; conditions: CNCTC My 330/88, 504 h; method in brief: as §1
[6] = system: Mycobacterium tuberculosis; assay: Antimycobacterial activity against XDR Mycobacterium tuberculosis Praha 131 after 21 days; assay type: functional; conditions: Praha 131, 504 h; method in brief: as §2
Mycobacterium kansasii [7] = assay: Antimycobacterial activity against Mycobacterium kansasii CNCTC My 235/80 after 7 days; assay type: functional; conditions: CNCTC My 235/80, 168 h; method in brief: as §3
Mycobacterium kansasii [8] = assay: Antimycobacterial activity against Mycobacterium kansasii CNCTC My 235/80 after 21 days; assay type: functional; conditions: CNCTC My 235/80, 504 h; method in brief: as §3
[9] = molecular target: T1, Decaprenylphosphoryl-beta-D-ribose oxidase (Mycobacterium smegmatis (strain ATCC 700084 / mc(2)155)) (UniProt A0R607); assay: Inhibition of DprE1 in Mycolicibacterium smegmatis MC2 155 lysate assessed as reduction in epimerization of P[14C]RPP to DP[14C]A at 700 uM measured after 1.5 hrs in presence of NADH by TLC-based autoradiography; assay type: subcellular
T1 sequence (whole entry): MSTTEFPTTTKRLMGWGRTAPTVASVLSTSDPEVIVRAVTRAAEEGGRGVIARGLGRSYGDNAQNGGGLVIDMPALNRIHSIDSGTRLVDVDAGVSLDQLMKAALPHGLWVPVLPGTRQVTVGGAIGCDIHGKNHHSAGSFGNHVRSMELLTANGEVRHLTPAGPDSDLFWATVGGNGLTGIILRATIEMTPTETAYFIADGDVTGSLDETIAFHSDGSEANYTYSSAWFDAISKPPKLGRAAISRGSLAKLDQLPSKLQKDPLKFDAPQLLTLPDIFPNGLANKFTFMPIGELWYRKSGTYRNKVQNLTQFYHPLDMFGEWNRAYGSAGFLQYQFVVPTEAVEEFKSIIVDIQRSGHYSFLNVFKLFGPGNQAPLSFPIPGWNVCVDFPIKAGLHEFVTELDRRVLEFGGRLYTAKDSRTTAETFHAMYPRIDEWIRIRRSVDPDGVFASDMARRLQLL
Method in brief: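 Cell-free DPA synthesis used a membrane/cell-envelope fraction (430 µg), spun at 100 000 × g, from sonicated M. smegmatis mc2155. The fraction was incubated 1.5 h with 15,000 dpm P[14C]RPP and NADH. BTZ was used at 70 µM and test compounds at 700 µM final, both added from DMSO stocks. Lipids were extracted, 25% was resolved by TLC, and autoradiography ran 8 days at -80 °C.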

[10] = molecular target: T2, Decaprenylphosphoryl-beta-D-ribose oxidase (Mycobacterium tuberculosis (strain ATCC 25618 / H37Rv)) (UniProt P9WJF1); assay: Inhibition of DprE1 in Mycobacterium tuberculosis H37Rv assessed as accumulation of trehalose dimycolates at 10 times MIC measured after 24 hrs in presence of [14C]-acetate by TLC-based autoradiography
T2 sequence (whole entry): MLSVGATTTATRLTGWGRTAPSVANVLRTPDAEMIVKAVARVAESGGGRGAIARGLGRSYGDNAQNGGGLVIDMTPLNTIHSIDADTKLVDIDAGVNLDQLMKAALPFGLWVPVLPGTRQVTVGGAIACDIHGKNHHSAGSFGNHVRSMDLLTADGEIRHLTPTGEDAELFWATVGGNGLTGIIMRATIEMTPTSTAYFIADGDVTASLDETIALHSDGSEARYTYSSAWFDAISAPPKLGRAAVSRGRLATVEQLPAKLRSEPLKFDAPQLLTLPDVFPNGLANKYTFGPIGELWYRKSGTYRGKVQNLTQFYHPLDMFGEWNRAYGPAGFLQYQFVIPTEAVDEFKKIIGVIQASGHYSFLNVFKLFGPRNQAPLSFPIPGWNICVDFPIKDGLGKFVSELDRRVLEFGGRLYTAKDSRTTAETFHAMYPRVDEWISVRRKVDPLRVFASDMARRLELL
Method in brief: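 M. tuberculosis H37Rv cultures were exposed to compound at final 10× or 100× MIC, or to DMSO, together with [14C]-acetate at 1 µCi/ml final. After 24 h, lipids were extracted in CHCl3/CH3OH (2:1) for 2 h at 65 °C and given two Folch washes. Extracts were run on TLC in CHCl3/CH3OH/H2O (20:4:0.5), then autoradiographed for 7 days at -80 °C.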

Row | Structure (SMILES) | MIC99 (Mycobacterium avium [1]) [µM] | Activity (Staphylococcus aureus) | Activity (Aspergillus flavus) | Activity (Klebsiella pneumoniae) | Activity [2] | Activity (Escherichia coli) | Activity (Lichtheimia corymbifera) | Activity (Pichia kudriavzevii) | MIC99 [3] [µM] | Activity (Aspergillus fumigatus) | MIC99 (Mycobacterium kansasii [4]) [µM] | Activity (Serratia marcescens) | MIC99 (Mycobacterium avium [5]) [µM] | MIC99 [6] [µM] | MIC99 (Mycobacterium kansasii [7]) [µM] | MIC99 (Mycobacterium kansasii [8]) [µM] | DprE1 inhibition (active/not active) [9] | inhibition [10]
1 | COc1ccc(CSc2nnc(-c3cc([N+](=O)[O-])cc(C(F)(F)F)c3)n2Cc2ccccc2)cc1 | 250 (≈ 125 µg/mL) | inactive | inactive | inactive | inactive | inactive | inactive | inactive | 0.5 (≈ 0.25 µg/mL) | inactive | 0.5 (≈ 0.25 µg/mL) | inactive | 250 (≈ 125 µg/mL) | 1 (≈ 0.501 µg/mL) | 0.5 (≈ 0.25 µg/mL) | 0.5 (≈ 0.25 µg/mL) | Active | Active
2 | O=[N+]([O-])c1cc(-c2nnc(SCc3ccccc3)n2Cc2ccccc2)cc([N+](=O)[O-])c1 | 125 (≈ 55.9 µg/mL) | inactive | inactive | inactive | inactive | inactive | inactive | inactive | 0.03 (≈ 0.0134 µg/mL) | inactive | 0.03 (≈ 0.0134 µg/mL) | inactive | 125 (≈ 55.9 µg/mL) | 0.03 (≈ 0.0134 µg/mL) | 0.03 (≈ 0.0134 µg/mL) | 0.03 (≈ 0.0134 µg/mL) | Active | inactive
3 | COc1ccc(Cn2c(SCc3cc([N+](=O)[O-])cc([N+](=O)[O-])c3)nnc2-c2ccccc2)cc1 | 250 (≈ 119 µg/mL) | inactive | inactive | inactive | inactive | inactive | inactive | inactive | 2 (≈ 0.955 µg/mL) | inactive | 2 (≈ 0.955 µg/mL) | inactive | 250 (≈ 119 µg/mL) | 4 (≈ 1.91 µg/mL) | 1 (≈ 0.478 µg/mL) | 2 (≈ 0.955 µg/mL) | inactive | inactive
4 | CCCCCCn1c(SCc2cc([N+](=O)[O-])cc([N+](=O)[O-])c2)nnc1-c1ccccc1 | 250 (≈ 110 µg/mL) | inactive | inactive | inactive | inactive | inactive | inactive | inactive | 2 (≈ 0.883 µg/mL) | inactive | 1 (≈ 0.442 µg/mL) | inactive | 250 (≈ 110 µg/mL) | 4 (≈ 1.77 µg/mL) | 1 (≈ 0.442 µg/mL) | 2 (≈ 0.883 µg/mL) | inactive | inactive
5 | O=[N+]([O-])c1cc(-c2nnc(SCc3ccccc3)n2Cc2ccccc2)cc(C(F)(F)F)c1 | 250 (≈ 118 µg/mL) | inactive | inactive | inactive | inactive | inactive | inactive | inactive | 0.03 (≈ 0.0141 µg/mL) | inactive | 0.03 (≈ 0.0141 µg/mL) | inactive | 250 (≈ 118 µg/mL) | 0.06 (≈ 0.0282 µg/mL) | 0.03 (≈ 0.0141 µg/mL) | 0.03 (≈ 0.0141 µg/mL) | Active | Active
6 | COc1ccc(CSc2nnc(-c3cc([N+](=O)[O-])cc([N+](=O)[O-])c3)n2Cc2ccccc2)cc1 | 62 (≈ 29.6 µg/mL) | inactive | inactive | inactive | inactive | inactive | inactive | inactive | 0.03 (≈ 0.0143 µg/mL) | inactive | 0.03 (≈ 0.0143 µg/mL) | inactive | 62 (≈ 29.6 µg/mL) | 0.03 (≈ 0.0143 µg/mL) | 0.03 (≈ 0.0143 µg/mL) | 0.03 (≈ 0.0143 µg/mL) | Active | inactive

— ChEMBL document CHEMBL4373711, “Development of 3,5-Dinitrophenyl-Containing 1,2,4-Triazoles and Their Trifluoromethyl Analogues as Highly Efficient Antitubercular Agents Inhibiting Decaprenylphosphoryl-β-d-ribofuranose 2'-Oxidase” (J Med Chem, 2019)
